Experimental data reported in ChEMBL document CHEMBL1150393, “Evaluation of radiolabeled (hetero)aromatic analogues of N-(2-diethylaminoethyl)-4-iodobenzamide for imaging and targeted radionuclide therapy of melanoma” (J Med Chem, 2008).

Assays:
[1] = Biodistribution in gall bladder of C57BL/6 mouse bearing mouse B16-F0 cells at 0.74 to 0.92 MBq, iv after 3 hrs; assay type: ADME, organism-based; settings: in vivo
Outline: (§1)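 Male C57BL6 mice with s.c. left-flank B16-F0 melanoma (5 × 10⁵ cells in PBS). Two mice per time point frozen in liquid nitrogen after CO₂ sacrifice. Eight 40 µm whole-body cryosections per mouse read by multiwire proportional counter. cpm/mm² converted to kBq/g and expressed as %ID/g.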

Kidney [2] = assay: Biodistribution in kidney of C57BL/6 mouse bearing mouse B16-F0 cells at 0.74 to 0.92 MBq, iv after 1 hr; assay type: ADME, organism-based; settings: in vivo; outline: as §1
Blood [3] = assay: Biodistribution in blood of C57BL/6 mouse bearing mouse B16-F0 cells at 0.74 to 0.92 MBq, iv after 1 hr; assay type: ADME, organism-based; settings: in vivo; outline: as §1
[4] = Biodistribution in uvea of C57BL/6 mouse bearing mouse B16-F0 cells at 0.74 to 0.92 MBq, iv after 72 hrs; assay type: ADME, organism-based, Uveal tract; settings: in vivo
Outline: (§2)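 [¹²⁵I]-labelled compound given iv by tail vein (0.1 µmol per mouse) to male C57BL6 mice bearing s.c. B16-F0 flank tumours (5 × 10⁵ cells in PBS). Two mice per time point were killed by CO₂, frozen in liquid nitrogen and cut into 40 µm cryosections, eight slices per mouse. Slice radioactivity was read on a multiwire proportional counter, converted to kBq/g and reported as %ID/g.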

[5] = Drug excretion in mouse B16-F0 cells bearing C57BL/6 mouse urine at 0.74 to 0.92 MBq, iv after 72 hrs; assay type: ADME, organism-based; settings: in vivo
Outline: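 Urine was collected from two B16-F0 tumour-bearing C57BL6 mice for up to 72 h after iv tail-vein injection of the [¹²⁵I]-labelled compound (0.1 µmol). Samples were counted to give cumulative urinary excretion as %ID.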

[6] = Ratio of drug level in tumor to lung of C57BL/6 mouse bearing mouse B16-F0 cells at 0.74 to 0.92 MBq, iv after 3 hrs; assay type: ADME, organism-based; settings: in vivo
Outline: (§3)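 Tumour and organ radioactive concentrations came from whole-body cryosection counting (40 µm slices, eight per mouse, two mice per time) after tail-vein injection of the [¹²⁵I]-labelled compound (0.1 µmol) into male C57BL6 mice bearing s.c. B16-F0 melanoma. Each value is the ratio of the tumour concentration to the organ concentration.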

Thyroid gland [7] = assay: Biodistribution in thyroid of C57BL/6 mouse bearing mouse B16-F0 cells at 0.74 to 0.92 MBq, iv after 3 hrs; assay type: ADME, organism-based; settings: in vivo; outline: as §2
Blood [8] = assay: Biodistribution in blood of C57BL/6 mouse bearing mouse B16-F0 cells at 0.74 to 0.92 MBq, iv after 3 hrs; assay type: ADME, organism-based; settings: in vivo; outline: as §1
[9] = Ratio of drug level in tumor to lung of C57BL/6 mouse bearing mouse B16-F0 cells at 0.74 to 0.92 MBq, iv after 1 hr; assay type: ADME, organism-based; settings: in vivo; outline: as §3
[10] = Biodistribution in intestinal content of C57BL/6 mouse bearing mouse B16-F0 cells at 0.74 to 0.92 MBq, iv after 6 hrs; assay type: ADME, organism-based; settings: in vivo; outline: as §1
[11] = Biodistribution in uvea of C57BL/6 mouse bearing mouse B16-F0 cells at 0.74 to 0.92 MBq, iv after 1 hr; assay type: ADME, organism-based, Uveal tract; settings: in vivo; outline: as §2
[12] = Partition coefficient, log P in phosphate buffer solution at pH 7.4; assay type: physicochemical
Outline: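 Shake-flask partition: 50 µM [¹²⁵I]-labelled compound in phosphate buffer pH 7.4 was mixed with 2 mL n-octanol. Each phase was γ-counted, P was taken as the octanol/buffer activity ratio, and log P was reported.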

[13] = Biodistribution in tumor of C57BL/6 mouse bearing mouse B16-F0 cells at 0.74 to 0.92 MBq, iv after 72 hrs; assay type: ADME, organism-based, Neoplasm; settings: in vivo; outline: as §2
[14] = Ratio of drug level in tumor to liver of C57BL/6 mouse bearing mouse B16-F0 cells at 0.74 to 0.92 MBq, iv after 1 hr; assay type: ADME, organism-based; settings: in vivo; outline: as §3
Liver [15] = assay: Biodistribution in liver of C57BL/6 mouse bearing mouse B16-F0 cells at 0.74 to 0.92 MBq, iv after 3 hrs; assay type: ADME, organism-based; settings: in vivo; outline: as §1
[16] = Ratio of drug level in tumor to liver of C57BL/6 mouse bearing mouse B16-F0 cells at 0.74 to 0.92 MBq, iv after 6 hrs; assay type: ADME, organism-based; settings: in vivo; outline: as §3
[17] = Biodistribution in tumor of C57BL/6 mouse bearing mouse B16-F0 cells at 0.74 to 0.92 MBq, iv after 24 hrs; assay type: ADME, organism-based, Neoplasm; settings: in vivo; outline: as §2
[18] = Biodistribution in tumor of C57BL/6 mouse bearing mouse B16-F0 cells at 0.74 to 0.92 MBq, iv after 3 hrs; assay type: ADME, organism-based, Neoplasm; settings: in vivo; outline: as §2
[19] = Biodistribution in Stomach content of C57BL/6 mouse bearing mouse B16-F0 cells at 0.74 to 0.92 MBq, iv after 1 hr; assay type: ADME, organism-based; settings: in vivo; outline: as §1
[20] = Biodistribution in intestinal content of C57BL/6 mouse bearing mouse B16-F0 cells at 0.74 to 0.92 MBq, iv after 1 hr; assay type: ADME, organism-based; settings: in vivo; outline: as §1
Thyroid gland [21] = assay: Biodistribution in thyroid of C57BL/6 mouse bearing mouse B16-F0 cells at 0.74 to 0.92 MBq, iv after 72 hrs; assay type: ADME, organism-based; settings: in vivo; outline: as §2
Thyroid gland [22] = assay: Biodistribution in thyroid of C57BL/6 mouse bearing mouse B16-F0 cells at 0.74 to 0.92 MBq, iv after 24 hrs; assay type: ADME, organism-based; settings: in vivo; outline: as §2
Spleen [23] = assay: Biodistribution in spleen of C57BL/6 mouse bearing mouse B16-F0 cells at 0.74 to 0.92 MBq, iv after 1 hr; assay type: ADME, organism-based; settings: in vivo; outline: as §2
Spleen [24] = assay: Biodistribution in spleen of C57BL/6 mouse bearing mouse B16-F0 cells at 0.74 to 0.92 MBq, iv after 6 hrs; assay type: ADME, organism-based; settings: in vivo; outline: as §2
Muscle tissue = assay: Biodistribution in muscle of C57BL/6 mouse bearing mouse B16-F0 cells at 0.74 to 0.92 MBq, iv after 1 hr; assay type: ADME, organism-based; settings: in vivo; outline: as §1
Liver [25] = assay: Biodistribution in liver of C57BL/6 mouse bearing mouse B16-F0 cells at 0.74 to 0.92 MBq, iv after 6 hrs; assay type: ADME, organism-based; settings: in vivo; outline: as §1
[26] = Biodistribution in uvea of C57BL/6 mouse bearing mouse B16-F0 cells at 0.74 to 0.92 MBq, iv after 24 hrs; assay type: ADME, organism-based, Uveal tract; settings: in vivo; outline: as §2
[27] = Biodistribution in uvea of C57BL/6 mouse bearing mouse B16-F0 cells at 0.74 to 0.92 MBq, iv after 6 hrs; assay type: ADME, organism-based, Uveal tract; settings: in vivo; outline: as §2
Lung [28] = assay: Biodistribution in lung of C57BL/6 mouse bearing mouse B16-F0 cells at 0.74 to 0.92 MBq, iv after 3 hrs; assay type: ADME, organism-based; settings: in vivo; outline: as §1
[29] = Ratio of drug level in tumor to liver of C57BL/6 mouse bearing mouse B16-F0 cells at 0.74 to 0.92 MBq, iv after 3 hrs; assay type: ADME, organism-based; settings: in vivo; outline: as §3
Liver [30] = assay: Biodistribution in liver of C57BL/6 mouse bearing mouse B16-F0 cells at 0.74 to 0.92 MBq, iv after 1 hr; assay type: ADME, organism-based; settings: in vivo; outline: as §1
[31] = Biodistribution in gall bladder of C57BL/6 mouse bearing mouse B16-F0 cells at 0.74 to 0.92 MBq, iv after 6 hrs; assay type: ADME, organism-based; settings: in vivo; outline: as §1
Thyroid gland [32] = assay: Biodistribution in thyroid of C57BL/6 mouse bearing mouse B16-F0 cells at 0.74 to 0.92 MBq, iv after 6 hrs; assay type: ADME, organism-based; settings: in vivo; outline: as §2
[33] = Biodistribution in intestinal content of C57BL/6 mouse bearing mouse B16-F0 cells at 0.74 to 0.92 MBq, iv after 3 hrs; assay type: ADME, organism-based; settings: in vivo; outline: as §1
Kidney [34] = assay: Biodistribution in kidney of C57BL/6 mouse bearing mouse B16-F0 cells at 0.74 to 0.92 MBq, iv after 3 hrs; assay type: ADME, organism-based; settings: in vivo; outline: as §1
[35] = Biodistribution in Stomach content of C57BL/6 mouse bearing mouse B16-F0 cells at 0.74 to 0.92 MBq, iv after 24 hrs; assay type: ADME, organism-based; settings: in vivo; outline: as §1
[36] = Biodistribution in uvea of C57BL/6 mouse bearing mouse B16-F0 cells at 0.74 to 0.92 MBq, iv after 3 hrs; assay type: ADME, organism-based, Uveal tract; settings: in vivo; outline: as §2
Pancreas = assay: Biodistribution in pancreas of C57BL/6 mouse bearing mouse B16-F0 cells at 0.74 to 0.92 MBq, iv after 1 hr; assay type: ADME, organism-based; settings: in vivo; outline: as §1
Lung [37] = assay: Biodistribution in lung of C57BL/6 mouse bearing mouse B16-F0 cells at 0.74 to 0.92 MBq, iv after 1 hr; assay type: ADME, organism-based; settings: in vivo; outline: as §1
[38] = Biodistribution in tumor of C57BL/6 mouse bearing mouse B16-F0 cells at 0.74 to 0.92 MBq, iv after 1 hr; assay type: ADME, organism-based, Neoplasm; settings: in vivo; outline: as §2
[39] = Biodistribution in Stomach content of C57BL/6 mouse bearing mouse B16-F0 cells at 0.74 to 0.92 MBq, iv after 3 hrs; assay type: ADME, organism-based; settings: in vivo; outline: as §1
[40] = Biodistribution in intestinal content of C57BL/6 mouse bearing mouse B16-F0 cells at 0.74 to 0.92 MBq, iv after 24 hrs; assay type: ADME, organism-based; settings: in vivo; outline: as §1
[41] = Biodistribution in tumor of C57BL/6 mouse bearing mouse B16-F0 cells at 0.74 to 0.92 MBq, iv after 6 hrs; assay type: ADME, organism-based, Neoplasm; settings: in vivo; outline: as §2
[42] = Biodistribution in Stomach content of C57BL/6 mouse bearing mouse B16-F0 cells at 0.74 to 0.92 MBq, iv after 6 hrs; assay type: ADME, organism-based; settings: in vivo; outline: as §1

CCN(CC)CCNC(=O)c1nc2cc([125I])ccc2[nH]1.Cl.Cl
Drug uptake [1]: 160.6 % ID/g | Drug uptake (Kidney [2]): 6.9 % ID/g | Drug uptake (Blood [3]): 3.31 % ID/g | Drug uptake [4]: 7.26 % ID/g | Activity [5]: 17.1% | Ratio [6]: 4.31 | Drug uptake (Thyroid gland [7]): 63.44 % ID/g | Drug uptake (Blood [8]): 1.33 % ID/g | Ratio [9]: 2.86 | Drug uptake [10]: 95.86 % ID/g | Drug uptake [11]: 12.87 % ID/g | logD [12]: 1.47 | Drug uptake [13]: 4.5 % ID/g | Ratio [14]: 1.13 | Drug uptake (Liver [15]): 7.15 % ID/g | Ratio [16]: 2.93 | Drug uptake [17]: 7.1 % ID/g | Drug uptake [18]: 16.1 % ID/g | Drug uptake [19]: 24.46 % ID/g | Drug uptake [20]: 105.55 % ID/g | Drug uptake (Thyroid gland [21]): 174.73 % ID/g | Drug uptake (Thyroid gland [22]): 142.88 % ID/g | Drug uptake (Spleen [23]): 11.51 % ID/g | Drug uptake (Spleen [24]): 14.97 % ID/g | Drug uptake (Muscle tissue): 0.55 % ID/g | Drug uptake (Liver [25]): 3.38 % ID/g | Drug uptake [26]: 10.44 % ID/g | Drug uptake [27]: 10.09 % ID/g | Drug uptake (Lung [28]): 3.74 % ID/g | Ratio [29]: 2.26 | Drug uptake (Liver [30]): 13.08 % ID/g | Drug uptake [31]: 38.11 % ID/g | Drug uptake (Thyroid gland [32]): 34.17 % ID/g | Drug uptake [33]: 72.05 % ID/g | Drug uptake (Kidney [34]): 4.57 % ID/g | Drug uptake [35]: 2.32 % ID/g | Drug uptake [36]: 24.4 % ID/g | Drug uptake (Pancreas): 6.17 % ID/g | Drug uptake (Lung [37]): 5.16 % ID/g | Drug uptake [38]: 14.8 % ID/g | Drug uptake [39]: 17.98 % ID/g | Drug uptake [40]: 3.19 % ID/g | Drug uptake [41]: 9.9 % ID/g | Drug uptake [42]: 8.62 % ID/g
